According to PubChem BioAssay AID588810 (Broad Institute, 2011):
Values joined by “and” are separate entries in the source; they are usually repeats but may differ in a detail not shown here. Identical values can stand only once. Inconclusive results are not listed. Active and inactive are the calls of the source.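 The calls were made as follows: active = rising curve reaching 40% of the stimulating control's effect at or below the top valid tested dose; inconclusive = flat curve between 30 and 70% of control, or poor fit; inactive = falling curves and all the rest.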

molecular target: Scavenger receptor class B member 1 (Mus musculus) (UniProt Q61009); test: increase of Alexa488-HDL binding at mSR-BI cells – ldlA[mSR-BI] cells, powder samples, set 2, orthogonal assay for SR-BI HDL uptake inhibitor project, dose response (AID 588810); conditions: ldlA[mSR-BI] CHO cells, Alexa488-HDL binding fluorescence, 3 h
Sequence (Q61009 whole entry, looked up): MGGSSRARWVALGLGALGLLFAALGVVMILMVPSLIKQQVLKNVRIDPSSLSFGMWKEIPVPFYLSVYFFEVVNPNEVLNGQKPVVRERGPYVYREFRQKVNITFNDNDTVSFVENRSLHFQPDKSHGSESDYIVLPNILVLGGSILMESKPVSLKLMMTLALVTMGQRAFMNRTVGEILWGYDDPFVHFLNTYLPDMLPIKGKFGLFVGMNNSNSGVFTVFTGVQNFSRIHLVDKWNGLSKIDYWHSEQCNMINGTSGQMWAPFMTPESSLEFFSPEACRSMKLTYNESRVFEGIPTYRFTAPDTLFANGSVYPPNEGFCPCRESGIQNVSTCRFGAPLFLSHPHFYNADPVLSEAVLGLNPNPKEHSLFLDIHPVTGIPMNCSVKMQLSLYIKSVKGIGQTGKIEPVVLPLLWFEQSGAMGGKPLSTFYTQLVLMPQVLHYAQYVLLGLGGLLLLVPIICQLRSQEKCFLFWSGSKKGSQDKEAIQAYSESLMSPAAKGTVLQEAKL
Procedure, shortened: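 Test system: mouse SR-BI-expressing ldlA CHO cells / Medium: F12, 0.5% BSA, 25 mM HEPES pH 7.4 / Reagent: 10 µg/mL Alexa488-labeled HDL / Doses: dose series of compound / Times: 3 h exposure at 37 °C / Signal: bottom-read fluorescence after two PBS washes / Benchmarks: positive control BLT-1 1 µM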

AC40	SMILES
358 nM	CCC(=O)N1CCc2cc(-c3csc(NC(=O)c4ccc(F)c(OC)c4)n3)ccc21
12.7 nM	CCNC(=O)N1CCc2cc(-c3csc(NC(=O)c4cc(OC)cc(OC)c4)n3)ccc21
912 nM	CCC(=O)N1CCc2cc(-c3csc(NCc4cc(OC)cc(OC)c4)n3)ccc21
454 nM	CCC(=O)N1CCc2cc(-c3csc(NC(=O)c4cccc(OC)c4)n3)ccc21
21.8 nM	COCC(=O)N1CCc2cc(-c3csc(NC(=O)c4cc(OC)cc(OC)c4)n3)ccc21
324 nM	COC(=O)N1CCc2cc(-c3csc(NC(=O)c4cc(OC)cc(OC)c4)n3)ccc21
22.2 nM	CCC(=O)N1CCc2cc(-c3csc(NC(=O)c4cc(OC)c(OC)c(OC)c4)n3)ccc21
232 nM	COc1cc(OC)cc(C(=O)Nc2nc(-c3ccc4c(c3)CCN4C(=O)CN(C)C)cs2)c1
6.07 nM	CCC(=O)N1CC(C)(C)c2cc(-c3csc(NC(=O)c4cc(OC)cc(OC)c4)n3)ccc21
24.5 nM	COc1cc(OC)cc(C(=O)Nc2nc(-c3ccc4c(c3)CCN4C(=O)OC(C)(C)C)cs2)c1
672 nM	CCC(=O)n1ccc2cc(-c3csc(NC(=O)c4cc(OC)cc(OC)c4)n3)ccc21
312 nM and 2270 nM	CCC(=O)N1CCc2cc(-c3csc(NC(=O)c4ccco4)n3)ccc21
1580 nM	CCC(=O)N1CCc2cc(-c3csc(NC(=O)c4cc5ccccc5o4)n3)ccc21
371 nM	COc1cc(OC)cc(C(=O)Nc2nc(-c3ccc4c(c3)CCN4C(C)=O)cs2)c1
382 nM	CCC(=O)N1CCc2cc(-c3csc(NC(=O)c4cc(OC)cc(OC)c4)n3)ccc21
943 nM	CCC(=O)N1CCc2cc(-c3csc(NC(=O)c4cccc(OC(F)(F)F)c4)n3)ccc21

Second part, the molecule before the results:

SMILES	AC40
CC(=O)N1CCc2cc(-c3nc(NC(=O)c4cccc(OC(F)(F)F)c4)sc3C)ccc21	488 nM
COc1ccc(-c2nnn(CC(=O)N(CC(=O)N3CCCCC3)C3CCCCC3)n2)cc1OC	11800 nM
COc1ccc(-c2nnn(CC(=O)N(CC(=O)N(C)C3CCCC3)C3CCCCC3)n2)cc1OC	4950 nM
Cc1ccc2oc(-c3cccc(NC(=O)c4cc(-n5cnnc5)ccc4Cl)c3)nc2c1	> 80000 nM (inactive)
C[C@@H]1CN([C@H](C)CO)C(=O)c2cc(NC(=O)Cc3cn(C)c4ccccc34)ccc2O[C@H]1CN(C)S(=O)(=O)c1ccc(Cl)cc1	73.3 nM
C[C@@H](C(=O)NC1CCCC1)N(C(=O)Cn1nnc(-c2ccc3c(c2)OCO3)n1)C1CCCCC1	4690 nM
O=C(CN(C(=O)Cn1nnc(-c2ccc3c(c2)OCO3)n1)C1CCCCC1)NC1CCCC1	337 nM
COc1ccc(-c2nnn(CC(=O)N(C3CCCCC3)C(C)C(=O)NC3CCCC3)n2)cc1OC (stereo not drawn)	437 nM
COc1ccc(-c2nnn(CC(=O)N(CC(=O)NC3CCCC3)C3CCCCC3)n2)cc1OC	231 nM
CCC(=O)N1CC(C)(C)c2cc(-c3csc(NC(=O)c4ccco4)n3)ccc21	57.1 nM
CCC(=O)Nc1ccc(-c2csc(NC(=O)c3cccc(OC)c3)n2)cc1	347 nM
CC(C(=O)NC1CCCC1)N(C(=O)Cn1nnc(-c2ccc3c(c2)OCO3)n1)C1CCCCC1 (stereo not drawn)	214 nM
COc1ccc(-c2nc(CC(=O)N(C3CCCCC3)C(C)C(=O)NC3CCCC3)co2)cc1OC (stereo not drawn)	1360 nM
C[C@H](C(=O)NC1CCCC1)N(C(=O)Cn1nnc(-c2ccc3c(c2)OCO3)n1)C1CCCCC1	169 nM
COc1c(NC(=O)C(=O)c2ccc(OCCN3CCOCC3)c3ccccc23)cc(C(C)(C)C)cc1NS(C)(=O)=O	1640 nM
O=C(Nc1nc(-c2ccc3c(c2)CCN3)cs1)c1ccco1	295 nM
COc1ccc(-c2cc(CC(=O)N(C3CCCCC3)C(C)C(=O)NC3CCCC3)no2)cc1OC (stereo not drawn)	145 nM
